Results published in PubChem BioAssay AID602403 (The Scripps Research Institute Molecular Screening Center, 2012).
Unmarked numbers belong to inactive results.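 Rule for the calls: active = inhibition of the enzyme-probe labelling of at least 50% at one fixed dose; inactive = inhibition below 50%.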

Target: Diacylglycerol lipase-alpha (Mus musculus) (UniProt Q6WQJ1)
Assay: mouse DAGLa inhibition, late-stage follow-up, selectivity assay for DAGLb inhibitor project, biochemical, gel-based competitive ABPP, recombinant, fluorescence (AID 602403)
Conditions: HEK293T membrane mouse DAGLa, at 0.4 µM, stronger effect = higher value
Outline: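 Assay system – membrane proteome of 293T HEK cells transiently overexpressing mouse DAGLa · Medium – Dulbecco's phosphate-buffered saline (DPBS) · Also added – HT-01 probe, 1 µM · Timing – compound pre-incubation 30 min, probe labeling 30 min, both 37 °C · Technique – in-gel fluorescence after SDS-PAGE · Measure – % inhibition from band IOD · Benchmarks – DMSO high, blank-gel background low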

Diacylglycerol lipase-alpha (Mus musculus), sequence (Q6WQJ1 whole entry, looked up): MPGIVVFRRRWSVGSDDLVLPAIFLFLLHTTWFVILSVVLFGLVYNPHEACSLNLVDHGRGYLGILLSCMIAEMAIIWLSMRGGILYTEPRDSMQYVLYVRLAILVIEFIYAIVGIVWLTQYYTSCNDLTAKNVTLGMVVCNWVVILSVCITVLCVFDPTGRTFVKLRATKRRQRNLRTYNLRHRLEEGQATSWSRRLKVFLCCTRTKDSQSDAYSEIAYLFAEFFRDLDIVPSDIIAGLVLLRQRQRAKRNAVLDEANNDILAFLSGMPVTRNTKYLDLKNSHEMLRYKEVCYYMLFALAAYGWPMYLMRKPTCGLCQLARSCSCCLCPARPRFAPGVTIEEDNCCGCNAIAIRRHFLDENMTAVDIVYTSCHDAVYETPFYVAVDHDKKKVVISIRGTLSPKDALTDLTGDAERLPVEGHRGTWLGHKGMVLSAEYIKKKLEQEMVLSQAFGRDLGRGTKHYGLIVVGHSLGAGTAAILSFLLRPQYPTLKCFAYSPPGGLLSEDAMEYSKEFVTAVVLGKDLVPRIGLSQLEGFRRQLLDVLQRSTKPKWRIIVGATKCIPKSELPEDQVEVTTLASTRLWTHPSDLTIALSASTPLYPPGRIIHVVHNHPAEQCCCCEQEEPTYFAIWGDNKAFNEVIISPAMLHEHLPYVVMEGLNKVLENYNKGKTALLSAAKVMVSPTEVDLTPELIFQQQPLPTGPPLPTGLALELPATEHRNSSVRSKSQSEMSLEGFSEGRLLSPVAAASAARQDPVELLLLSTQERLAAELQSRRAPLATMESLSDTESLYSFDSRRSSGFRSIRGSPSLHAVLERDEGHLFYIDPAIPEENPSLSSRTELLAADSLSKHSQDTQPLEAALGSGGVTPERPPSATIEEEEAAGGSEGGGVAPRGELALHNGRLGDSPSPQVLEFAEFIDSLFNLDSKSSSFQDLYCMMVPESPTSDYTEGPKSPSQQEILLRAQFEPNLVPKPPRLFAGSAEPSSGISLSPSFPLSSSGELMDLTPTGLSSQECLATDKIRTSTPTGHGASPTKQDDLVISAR

In the case of `O=C(N1CCCCC1Cc1ccccc1)n1cc(-c2ccc(-c3ccccc3)cc2)nn1` (stereo unspecified), the inhibition is reported as 40%.
